Consider seven compounds from ChEMBL document CHEMBL4371006, “Discovery of N-[4-(Quinolin-4-yloxy)phenyl]benzenesulfonamides as Novel AXL Kinase Inhibitors” (J Med Chem, 2018).

Each structure is given as a SMILES string. Active and inactive are the calls of the source. The rule behind the calls is not given here.

For data set [1], the target named is T1, Tyrosine-protein kinase receptor UFO (Homo sapiens, UniProt P30530).
T1 sequence (P30530 whole entry): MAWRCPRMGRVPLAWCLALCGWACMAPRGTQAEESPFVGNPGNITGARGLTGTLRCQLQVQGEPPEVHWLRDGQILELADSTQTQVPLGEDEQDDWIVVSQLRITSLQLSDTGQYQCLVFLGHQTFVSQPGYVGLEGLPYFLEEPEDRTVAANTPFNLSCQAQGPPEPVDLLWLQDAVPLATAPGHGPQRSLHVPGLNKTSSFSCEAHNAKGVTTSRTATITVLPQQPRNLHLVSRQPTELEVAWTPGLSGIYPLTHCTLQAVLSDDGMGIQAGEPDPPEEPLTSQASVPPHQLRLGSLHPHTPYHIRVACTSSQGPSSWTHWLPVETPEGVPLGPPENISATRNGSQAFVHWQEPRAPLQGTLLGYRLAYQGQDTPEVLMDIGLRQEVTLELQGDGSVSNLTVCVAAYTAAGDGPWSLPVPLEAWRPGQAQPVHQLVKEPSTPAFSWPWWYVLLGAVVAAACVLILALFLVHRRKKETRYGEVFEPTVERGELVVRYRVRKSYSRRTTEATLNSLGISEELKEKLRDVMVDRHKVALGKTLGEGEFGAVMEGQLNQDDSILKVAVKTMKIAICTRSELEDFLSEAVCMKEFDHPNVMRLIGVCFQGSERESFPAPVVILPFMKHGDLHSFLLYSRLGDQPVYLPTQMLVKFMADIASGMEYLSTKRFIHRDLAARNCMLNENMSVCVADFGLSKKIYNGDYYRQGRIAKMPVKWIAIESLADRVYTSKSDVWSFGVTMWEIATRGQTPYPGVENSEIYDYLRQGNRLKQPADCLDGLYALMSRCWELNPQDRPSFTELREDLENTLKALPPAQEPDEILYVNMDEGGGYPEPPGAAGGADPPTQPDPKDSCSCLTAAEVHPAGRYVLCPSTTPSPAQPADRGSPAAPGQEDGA
In words: Inhibition of AXL (unknown origin) phosphorylation after 1 hr by ELISA. In general terms: In an ELISA, binding on a coated surface is turned into a signal by an enzyme label.

Data set [2] addresses T1, Tyrosine-protein kinase receptor UFO. In words: Inhibition of AXL (unknown origin).
Data set [3] has as its target T2, Proto-oncogene tyrosine-protein kinase Src (Homo sapiens, UniProt P12931). In words: Inhibition of SRC (unknown origin).
Data set [4] has as its target T3, Hepatocyte growth factor receptor (Homo sapiens, UniProt P08581). In words: Inhibition of c-MET (unknown origin).
The target of data set [5] is T4, Epidermal growth factor receptor (Homo sapiens, UniProt P00533). In words: Inhibition of wild type EGFR (unknown origin).
T4 sequence (P00533 whole entry): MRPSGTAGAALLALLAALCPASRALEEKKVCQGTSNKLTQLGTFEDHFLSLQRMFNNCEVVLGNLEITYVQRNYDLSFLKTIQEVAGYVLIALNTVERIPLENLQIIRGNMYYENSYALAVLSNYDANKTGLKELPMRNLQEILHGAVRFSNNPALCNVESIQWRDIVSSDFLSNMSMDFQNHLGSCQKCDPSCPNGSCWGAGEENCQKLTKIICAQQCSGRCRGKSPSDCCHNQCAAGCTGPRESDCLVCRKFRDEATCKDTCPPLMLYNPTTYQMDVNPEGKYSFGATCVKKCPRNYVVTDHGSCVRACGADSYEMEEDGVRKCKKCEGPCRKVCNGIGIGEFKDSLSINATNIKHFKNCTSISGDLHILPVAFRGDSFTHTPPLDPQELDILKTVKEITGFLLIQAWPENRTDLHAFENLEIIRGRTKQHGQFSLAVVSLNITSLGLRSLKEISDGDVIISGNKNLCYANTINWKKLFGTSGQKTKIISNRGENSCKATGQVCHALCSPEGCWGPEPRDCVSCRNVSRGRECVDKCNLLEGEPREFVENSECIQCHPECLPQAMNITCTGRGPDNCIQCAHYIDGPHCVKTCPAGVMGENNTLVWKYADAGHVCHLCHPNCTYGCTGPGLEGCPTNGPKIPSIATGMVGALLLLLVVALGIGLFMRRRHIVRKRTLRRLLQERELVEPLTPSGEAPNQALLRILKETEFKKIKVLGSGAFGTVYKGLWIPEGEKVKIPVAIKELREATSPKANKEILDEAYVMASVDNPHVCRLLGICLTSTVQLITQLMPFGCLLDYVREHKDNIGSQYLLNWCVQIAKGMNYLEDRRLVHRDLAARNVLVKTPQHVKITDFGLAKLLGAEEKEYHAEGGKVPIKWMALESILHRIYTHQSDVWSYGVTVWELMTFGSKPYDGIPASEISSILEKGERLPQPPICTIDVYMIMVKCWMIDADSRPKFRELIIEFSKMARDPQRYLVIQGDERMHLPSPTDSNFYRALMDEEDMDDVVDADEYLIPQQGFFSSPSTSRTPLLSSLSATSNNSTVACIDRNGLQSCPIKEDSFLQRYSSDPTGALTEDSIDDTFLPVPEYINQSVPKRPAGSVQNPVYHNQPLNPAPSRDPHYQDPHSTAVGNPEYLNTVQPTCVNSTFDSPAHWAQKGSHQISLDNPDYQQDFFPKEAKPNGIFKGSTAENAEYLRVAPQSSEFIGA
Data set [6] has as its system MDA-MB-231. Nature of the data set: Antimigratory activity against human MDA-MB-231 cells after 3.5 hrs by microscopy based Boyden chamber assay. The data set is classed as functional, cell-based. The settings on record: MDA-MB-231, 3.5 h. An outline of the steps:
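Modified Boyden chamber: MDA-MB-231 cells plated in 0.1% FCS medium, migrating through 8 µm pore membrane toward 1% FCS chemoattractant for 3.5 h; transmigrated cells counted microscopically in at least 5 random fields per well.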

Data set [7] has as its system MDA-MB-231. Nature of the data set: Anti-invasive activity against human MDA-MB-231 cells up to 3 uM after 5 hrs by matrigel assay. The data set is classed as functional, cell-based. Summed up: (§1)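 MDA-MB-231 cells (7000/well) seeded on polymerized 3 mg/mL Matrigel (set ≥16 h at 37°C) in serum-free medium; inhibitor added at seeding, aggregates forming over 5 h.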

The test system of data set [8] is MDA-MB-231. In words: Antimigratory activity against human MDA-MB-231 cells assessed as inhibition of large cell aggregate formation after 5 hrs by matrigel assay. The settings on record: MDA-MB-231, 5 h. The data set is classed as functional, cell-based. Summed up: as §1
Data set [9] in a line: Ratio of IC50 for antimigratory activity against human MDA-MB-231 cells after 3.5 hrs by microscopy based Boyden chamber assay to IC50 for inhibition of AXL (unknown origin).
A short description of data set [10]: Selectivity ratio of compound effect for anti-invasive activity against human MDA-MB-231 cells to IC50 for AXL (unknown origin) phosphorylation.
For data set [11], the target named is Tyrosine-protein kinase receptor UFO (Homo sapiens) (UniProt P30530). Nature of the data set: Binding affinity to wild-type human partial length AXL (R497 to Y821 residues) expressed in bacterial expression system assessed as residual binding level at 5 umol/L by Kinomescan method.
Data set [12] addresses Serine/threonine-protein kinase 10 (Homo sapiens, UniProt O94804). Nature of the data set: Binding affinity to wild-type human partial length LOK (E16 to V314 residues) expressed in bacterial expression system assessed as residual binding level at 5 umol/L by Kinomescan method.
The target in data set [13] is Protein-tyrosine kinase 6 (Homo sapiens) (UniProt Q13882). In words: Binding affinity to wild-type human partial length BRK (L166 to T451 residues) expressed in bacterial expression system assessed as residual binding level at 5 umol/L by Kinomescan method.
Protein-tyrosine kinase 6 (Homo sapiens), sequence (Q13882 whole entry, looked up, the tested form may be a part): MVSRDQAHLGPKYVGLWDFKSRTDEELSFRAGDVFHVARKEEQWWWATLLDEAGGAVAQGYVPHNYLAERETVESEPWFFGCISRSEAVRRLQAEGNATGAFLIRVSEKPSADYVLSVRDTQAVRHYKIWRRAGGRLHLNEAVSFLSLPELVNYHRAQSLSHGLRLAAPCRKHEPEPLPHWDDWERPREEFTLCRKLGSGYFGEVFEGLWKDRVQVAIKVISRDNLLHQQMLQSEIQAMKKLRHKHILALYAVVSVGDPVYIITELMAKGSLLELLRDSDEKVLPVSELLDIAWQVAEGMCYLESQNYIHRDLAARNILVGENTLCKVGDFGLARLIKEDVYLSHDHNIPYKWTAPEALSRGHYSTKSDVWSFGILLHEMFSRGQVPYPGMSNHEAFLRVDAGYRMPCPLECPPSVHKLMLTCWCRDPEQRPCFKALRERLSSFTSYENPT
The target in data set [14] is T2, Proto-oncogene tyrosine-protein kinase Src. Nature of the data set: Binding affinity to wild-type human partial length SRC (L240 to L536 residues) expressed in bacterial expression system assessed as residual binding level at 5 umol/L by Kinomescan method.
Data set [15] addresses Tyrosine-protein kinase Blk (Homo sapiens) (UniProt P51451). In words: Binding affinity to wild-type human partial length BLK (G211 to L503 residues) expressed in bacterial expression system assessed as residual binding level at 5 umol/L by Kinomescan method.
The target of data set [16] is Tyrosine-protein kinase Lck (Homo sapiens) (UniProt P06239). In words: Binding affinity to wild-type human partial length LCK (R207 to P509 residues) expressed in bacterial expression system assessed as residual binding level at 5 umol/L by Kinomescan method.
The target of data set [17] is Receptor-interacting serine/threonine-protein kinase 2 (Homo sapiens, UniProt O43353). Nature of the data set: Binding affinity to wild-type human partial length RIPK2 (M1 to K310 residues) expressed in bacterial expression system assessed as residual binding level at 5 umol/L by Kinomescan method.
For data set [18], the target named is Platelet-derived growth factor receptor alpha (Homo sapiens) (UniProt P16234). In words: Binding affinity to wild-type human partial length PDGFRA (V575 to D1002 residues) expressed in mammalian expression system assessed as residual binding level at 5 umol/L by Kinomescan method.
For data set [19], the target named is Platelet-derived growth factor receptor beta (Homo sapiens) (UniProt P09619). Nature of the data set: Binding affinity to wild-type human partial length PDGFRB (V582 to Y1009 residues) expressed in bacterial expression system assessed as residual binding level at 5 umol/L by Kinomescan method.
Data set [20] deals with Macrophage colony-stimulating factor 1 receptor (Homo sapiens) (UniProt P07333). Nature of the data set: Binding affinity to wild-type human partial length CSF1R (I564 to S939 residues) expressed in bacterial expression system assessed as residual binding level at 5 umol/L by Kinomescan method.
Data set [21] addresses Epithelial discoidin domain-containing receptor 1 (Homo sapiens) (UniProt Q08345). In words: Binding affinity to wild-type human partial length DDR1 (R565 to V876 residues) expressed in bacterial expression system assessed as residual binding level at 5 umol/L by Kinomescan method.
Data set [22] addresses T4, Epidermal growth factor receptor. In words: Binding affinity to wild-type human partial length EGFR (R669 to V1011 residues) expressed in bacterial expression system assessed as residual binding level at 5 umol/L by Kinomescan method.
The target of data set [23] is Tyrosine-protein kinase ABL1 (Homo sapiens) (UniProt P00519). Nature of the data set: Binding affinity to wild-type human phosphorylated ABL1 (S229 to K512 residues) expressed in mammalian expression system assessed as residual binding level at 5 umol/L by Kinomescan method.
Data set [24] concerns the target Mast/stem cell growth factor receptor Kit (Homo sapiens) (UniProt P10721). Nature of the data set: Binding affinity to wild type human partial length c-KIT (I571 to D952 residues) expressed in bacterial expression system assessed as residual binding level at 5 umol/L by Kinomescan method.
Data set [25] has as its target T3, Hepatocyte growth factor receptor. In words: Binding affinity to wild type human partial length c-MET (D1010 to S1367 residues) expressed in bacterial expression system assessed as residual binding level at 5 umol/L by Kinomescan method.
Data set [26] can be described thus: Toxicity in SCID/beige mouse xenografted with human MDA-MB-231 cells assessed as body weight gain at 10 mg/kg, iv administered 3 times per week measured 3 times per week starting at day 12. The conditions noted are these: in vivo. The data set is classed as organism-based. For orientation: A xenograft is tissue or cells of one species grown in another, often human tumour cells in immunodeficient mice.

In data set [27] the test system is MDA-MB-231. Nature of the data set: Antitumor activity against human MDA-MB-231 cells xenografted in mouse assessed as tumor growth inhibition at 10 mg/kg, iv administered 3 times per week measured 3 times per week starting at day 12. The data set is classed as functional, organism-based. An outline of the steps:
(§2)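 Female SCID/Beige mice inoculated with 2 x 10^6 MDA-MB-231 cells in HBSS:Matrigel (1:1) into third mammary fat pad under ketamine/xylazine. Test agent 30 mg/kg ip twice daily (12 h apart) in PEG400/H2O 70:30, or paclitaxel 10 mg/kg iv three times weekly; 10 mice/group. Tumors measured three times weekly from day 12; lungs and lymph nodes excised, formalin-fixed, nodes H&E-scored (mean ± SEM).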

For data set [28], the system named is MDA-MB-231. In words: Antimetastatic activity against human MDA-MB-231 cells xenografted in mouse assessed as reduction in lung metastasis at 10 mg/kg, iv administered 3 times per week measured 3 times per week starting at day 12 by hematoxylin and eosin staining based assay relative to control. The data set is classed as functional. Further details: scale not given: the % may be the effect or the level left. Summed up:
as §2

Data set [29] has as its system MDA-MB-231. Nature of the data set: Antimetastatic activity against human MDA-MB-231 cells xenografted in mouse assessed as reduction in lymph node infiltrates at 10 mg/kg, iv administered 3 times per week measured 3 times per week starting at day 12 by hematoxylin and eosin staining based assay. The data set is classed as functional, organism-based. Summed up: as §2

T2 sequence (P12931 2-536 limits assumed): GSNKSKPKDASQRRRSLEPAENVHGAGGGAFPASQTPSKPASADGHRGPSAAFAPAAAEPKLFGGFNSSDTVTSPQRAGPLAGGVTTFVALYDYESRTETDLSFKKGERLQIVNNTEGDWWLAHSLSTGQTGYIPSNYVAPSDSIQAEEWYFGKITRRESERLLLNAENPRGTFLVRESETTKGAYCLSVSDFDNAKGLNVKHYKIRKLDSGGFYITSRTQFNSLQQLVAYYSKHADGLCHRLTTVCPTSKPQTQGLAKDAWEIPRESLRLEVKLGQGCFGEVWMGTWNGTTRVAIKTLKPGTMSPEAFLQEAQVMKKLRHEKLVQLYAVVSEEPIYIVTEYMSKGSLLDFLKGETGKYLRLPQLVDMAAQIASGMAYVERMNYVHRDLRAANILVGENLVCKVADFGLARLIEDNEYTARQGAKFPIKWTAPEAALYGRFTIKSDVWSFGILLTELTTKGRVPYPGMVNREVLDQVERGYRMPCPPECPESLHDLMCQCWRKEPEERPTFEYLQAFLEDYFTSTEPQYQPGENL
T3 sequence (P08581 whole entry): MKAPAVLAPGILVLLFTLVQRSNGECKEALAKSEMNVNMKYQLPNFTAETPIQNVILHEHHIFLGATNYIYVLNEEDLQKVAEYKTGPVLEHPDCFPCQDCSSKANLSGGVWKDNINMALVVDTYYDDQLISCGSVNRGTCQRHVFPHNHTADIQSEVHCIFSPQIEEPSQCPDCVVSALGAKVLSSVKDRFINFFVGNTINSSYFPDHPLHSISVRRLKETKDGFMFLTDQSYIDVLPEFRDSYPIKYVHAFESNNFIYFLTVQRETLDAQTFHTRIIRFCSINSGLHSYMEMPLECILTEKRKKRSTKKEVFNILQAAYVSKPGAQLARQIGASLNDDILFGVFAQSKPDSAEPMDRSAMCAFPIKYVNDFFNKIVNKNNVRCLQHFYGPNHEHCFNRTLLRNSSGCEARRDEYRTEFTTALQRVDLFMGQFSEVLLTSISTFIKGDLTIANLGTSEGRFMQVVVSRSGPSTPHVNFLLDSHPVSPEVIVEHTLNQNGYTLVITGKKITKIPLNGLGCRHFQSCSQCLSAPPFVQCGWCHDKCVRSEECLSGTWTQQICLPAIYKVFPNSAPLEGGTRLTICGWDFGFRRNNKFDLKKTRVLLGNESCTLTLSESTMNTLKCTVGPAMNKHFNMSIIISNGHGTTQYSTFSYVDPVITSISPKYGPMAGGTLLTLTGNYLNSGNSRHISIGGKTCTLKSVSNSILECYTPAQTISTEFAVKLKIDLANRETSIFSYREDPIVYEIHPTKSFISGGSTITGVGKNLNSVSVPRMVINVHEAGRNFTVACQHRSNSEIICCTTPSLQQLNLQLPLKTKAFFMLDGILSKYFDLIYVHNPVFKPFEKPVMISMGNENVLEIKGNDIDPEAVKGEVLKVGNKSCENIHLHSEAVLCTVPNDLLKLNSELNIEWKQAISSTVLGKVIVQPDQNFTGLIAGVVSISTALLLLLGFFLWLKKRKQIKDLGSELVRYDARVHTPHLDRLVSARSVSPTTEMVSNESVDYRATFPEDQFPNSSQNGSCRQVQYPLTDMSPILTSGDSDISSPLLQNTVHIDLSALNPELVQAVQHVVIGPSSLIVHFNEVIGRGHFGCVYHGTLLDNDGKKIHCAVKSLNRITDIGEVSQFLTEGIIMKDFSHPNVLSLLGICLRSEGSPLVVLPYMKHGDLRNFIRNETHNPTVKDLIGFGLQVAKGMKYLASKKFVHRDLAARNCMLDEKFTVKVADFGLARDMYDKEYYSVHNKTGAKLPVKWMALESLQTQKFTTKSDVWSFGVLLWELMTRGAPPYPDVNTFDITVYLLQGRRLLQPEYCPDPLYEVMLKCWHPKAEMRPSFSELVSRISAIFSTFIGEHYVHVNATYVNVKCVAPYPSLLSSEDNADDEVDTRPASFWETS
Serine/threonine-protein kinase 10, sequence (O94804 whole entry, looked up, the tested form may be a part): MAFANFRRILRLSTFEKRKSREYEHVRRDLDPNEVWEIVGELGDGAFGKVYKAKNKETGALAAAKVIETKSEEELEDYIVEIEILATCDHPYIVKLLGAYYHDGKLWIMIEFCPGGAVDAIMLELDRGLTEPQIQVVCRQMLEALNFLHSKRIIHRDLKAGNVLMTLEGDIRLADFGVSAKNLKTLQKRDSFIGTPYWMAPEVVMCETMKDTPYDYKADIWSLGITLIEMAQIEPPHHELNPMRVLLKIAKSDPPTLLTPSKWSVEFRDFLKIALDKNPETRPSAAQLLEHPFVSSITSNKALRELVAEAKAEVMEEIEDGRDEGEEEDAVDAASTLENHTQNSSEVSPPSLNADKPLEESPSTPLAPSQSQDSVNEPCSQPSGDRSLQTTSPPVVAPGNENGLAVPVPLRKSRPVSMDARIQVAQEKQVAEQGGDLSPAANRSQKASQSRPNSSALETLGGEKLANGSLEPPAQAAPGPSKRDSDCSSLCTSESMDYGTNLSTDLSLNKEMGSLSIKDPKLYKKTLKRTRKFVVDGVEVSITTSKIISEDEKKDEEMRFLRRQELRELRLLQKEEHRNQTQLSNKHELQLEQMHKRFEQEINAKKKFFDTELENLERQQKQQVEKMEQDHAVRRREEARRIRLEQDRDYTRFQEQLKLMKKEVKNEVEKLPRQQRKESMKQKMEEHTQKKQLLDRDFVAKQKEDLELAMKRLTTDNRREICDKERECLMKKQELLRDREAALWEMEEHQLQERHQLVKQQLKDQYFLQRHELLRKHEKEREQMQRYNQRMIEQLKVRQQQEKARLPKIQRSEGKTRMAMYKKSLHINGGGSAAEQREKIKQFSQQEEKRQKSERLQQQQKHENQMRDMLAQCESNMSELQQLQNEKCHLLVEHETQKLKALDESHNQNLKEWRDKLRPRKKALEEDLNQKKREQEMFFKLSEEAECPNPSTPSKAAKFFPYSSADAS
Tyrosine-protein kinase Blk (Homo sapiens), sequence (P51451 2-505 limits assumed): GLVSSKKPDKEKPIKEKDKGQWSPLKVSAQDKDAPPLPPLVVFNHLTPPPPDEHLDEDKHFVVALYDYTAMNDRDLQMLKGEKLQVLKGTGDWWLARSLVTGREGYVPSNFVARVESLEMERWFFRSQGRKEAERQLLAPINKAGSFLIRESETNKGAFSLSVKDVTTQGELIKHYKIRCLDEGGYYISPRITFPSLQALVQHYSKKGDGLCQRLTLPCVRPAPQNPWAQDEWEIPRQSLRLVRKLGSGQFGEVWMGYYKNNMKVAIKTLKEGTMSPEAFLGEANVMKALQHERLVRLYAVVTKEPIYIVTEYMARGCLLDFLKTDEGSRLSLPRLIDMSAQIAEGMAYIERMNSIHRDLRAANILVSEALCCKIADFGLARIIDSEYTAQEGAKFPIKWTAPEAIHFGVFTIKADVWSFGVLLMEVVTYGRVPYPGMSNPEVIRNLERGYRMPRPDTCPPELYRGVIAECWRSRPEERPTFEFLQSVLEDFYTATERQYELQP

Take `COc1cc2nccc(Oc3ccc(NS(=O)(=O)c4ccc(F)c(Cl)c4)c(F)c3)c2cc1OC`: in data set [1], the half-maximal inhibitory concentration (IC50) (usually the concentration that inhibits the measured activity by half) was more than 1000 nM.

For the compound `COc1cc2c(Oc3ccc(NS(=O)(=O)c4ccccc4OC(F)(F)F)cc3F)ccnc2cc1OCCCN1CCN(C)CC1`, the half-maximal inhibitory concentration (IC50) in data set [1] amounted to 51 nM; in data set [2] it was 51 nM; in data set [3], 1950 nM; in data set [4], 1540 nM; in data set [5] it was 3080 nM; in the data set on MDA-MB-231 [6], 4300 nM. In the data set on MDA-MB-231 [8], the IC50 came to 103 nM. Besides, the inhibition result in the data set with MDA-MB-231 [7] was “Active”. Also, the “Ratio IC50” value in [9] is on record as more than 50. In [10], the Selectivity ratio is 2 - 6.

As to `COc1cc2c(Oc3ccc(NS(=O)(=O)c4ccccc4C(F)(F)F)cc3F)ccnc2cc1OCCCN1CCC(C)CC1`, the result in data set [11], in data set [12], in data set [13], in data set [14], in [15] and in data set [16] was Active. Also, the result in [17], in data set [18], in data set [19], in data set [20], in [21] and in data set [22] was Active. The result in data set [23], in [24] and in data set [25] was Active. The IC50 stood at 46 nM in [2], 1720 nM in data set [3], 609 nM in data set [4] and 592 nM in data set [5]. For the same compound, the “Ratio IC50” value in data set [9] is reported as more than 50.

The compound `COc1cc2c(Oc3ccc(NS(=O)(=O)c4cc(F)ccc4F)cc3F)ccnc2cc1OCC(=O)N(C)C` returned an IC50 in data set [1] of more than 1000 nM.

As to `COc1cc2c(Oc3ccc(NS(=O)(=O)c4ccccc4C(F)(F)F)cc3F)ccnc2cc1OCCCN1CCOCC1`, the IC50 in data set [1] turned out to be 21 nM; in [2] it was 21 nM; in [3], 995 nM; in data set [4], 338 nM; in data set [5], 650 nM. The outcome in [11], in data set [12], in data set [13], in data set [14], in [15] and in data set [16] was Active. Further, the result in data set [17], in [18], in [19], in data set [20], in data set [21] and in [22] was Active. In addition, the outcome in [23], in data set [24] and in data set [25] was Active. For the same compound, the “Ratio IC50” value in [9] is more than 50.

In [1], `COc1cc2nccc(Oc3ccc(NS(=O)(=O)c4c(F)cccc4F)c(F)c3)c2cc1OC` yielded a half-maximal inhibitory concentration (IC50) of more than 1000 nM.

For `CC(=O)O[C@H]1C(=O)[C@@]2(C)[C@H]([C@H](OC(=O)c3ccccc3)[C@]3(O)C[C@H](OC(=O)[C@H](O)[C@@H](NC(=O)c4ccccc4)c4ccccc4)C(C)=C1C3(C)C)[C@]1(OC(C)=O)CO[C@@H]1C[C@@H]2O` [PACLITAXEL], the Activity result in data set [26] was “Toxic”; in the data set with MDA-MB-231 [28], 54.3%. Also, the TGI entry with MDA-MB-231 [27] is “Active”. Besides, the outcome in the data set on MDA-MB-231 [29] was inactive.
